From paper PMC3859345 (Science translational medicine, 2013)
“Also recorded” adds a separate entry of the source. Where no end group is shown, it is not given here. The star is where a group is joined. FITC = O=C1OC2(c3ccc(O)cc3Oc3cc(O)ccc32)c2ccc(NC(=S)*)cc21; Ahx = NCCCCCC(=O)O

What was measured:
[1] = Fluorescence emission spectra; format: physicochemical; conditions: 100 μM in PBS, 471 nm excitation
[2] = test system: H460, FLO1, OE33, and OE19 adenocarcinoma cells; assay: Confocal fluorescence microscopy, control peptides; format: binding, human; conditions: compared with ASY*-FITC
adenocarcinoma cells = assay: Flow cytometry, adenocarcinoma cells; format: binding, human; conditions: for mean intensity of controls lower than that for ASY*-FITC: flow cytometry, relative to ASY*-FITC
Procedure, shortened: (§1)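 Adenocarcinoma and non-neoplastic Q-hTERT cells, grown as adherent monolayers at 37°C, 5% CO2, incubated with FITC-labelled peptide, with FITC-labelled control peptides (including a scrambled sequence), or left unstained. Mean fluorescence intensity measured by flow cytometry.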

Q-hTERT cells [3] = assay: Flow cytometry, Q-hTERT cells; format: binding, human
Procedure, shortened: as §1

[4] = Stability testing of lyophilized powder; format: physicochemical; conditions: −20°C
Procedure, shortened: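 GMP-synthesized FITC-peptide aliquoted into amber vials crimp-sealed with septa and stored at −20°C. Monitored by appearance (colour), HPLC and mass spectrometry over 3 years.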

[5] = test system: human esophageal mucosa (squamous, BE, HGD, EAC); assay: Ex vivo fluorescence stereomicroscopy of resected esophageal specimens; format: binding; conditions: 1 mm^2 regions, 12 EMR specimens
[6] = test system: OE33 adenocarcinoma cells; assay: Confocal fluorescence microscopy, OE33; format: binding, human
Procedure, shortened: (§2)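 Adherent OE19 and OE33 esophageal carcinoma monolayers maintained at 37°C, 5% CO2 in RPMI-1640 with 10% FBS, penicillin/streptomycin and 5 μg/ml plasmocin. FITC-labelled peptide binding to the plasma membrane examined by confocal fluorescence microscopy.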

[7] = test system: FLO1 adenocarcinoma cells; assay: Confocal fluorescence microscopy, FLO1; format: binding, human
Procedure, shortened: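 FLO1 esophageal adenocarcinoma cells cultured as adherent monolayers in DMEM with 10% FBS, penicillin/streptomycin and 5 μg/ml plasmocin at 37°C, 5% CO2. Plasma-membrane binding of FITC-labelled peptide assessed by confocal fluorescence microscopy.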

[8] = test system: OE19 adenocarcinoma cells; assay: Confocal fluorescence microscopy, OE19; format: binding, human
Procedure, shortened: as §2

H460 cells [9] = assay: Binding kinetics; set-up: species or system human; conditions: ASY*-FITC to H460 cells; least squares fit
Procedure, shortened: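 H460 lung adenocarcinoma cells grown as adherent monolayers in DMEM with 10% FBS and 100 U/ml penicillin/streptomycin at 37°C, 5% CO2. Association time constant k determined for FITC-labelled peptide binding to these cells.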

human subjects [10] = assay: Peptide safety in humans
human subjects [11] = conditions: in vivo
Q-hTERT cells [12] = assay: Confocal fluorescence microscopy, Q-hTERT; format: binding, human; conditions: Q-hTERT BE cells
Procedure, shortened: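 Non-neoplastic Q-hTERT Barrett's cells kept in keratinocyte serum-free medium with 50 μg/ml bovine pituitary extract, 0.005 μg/ml recombinant human EGF and penicillin/streptomycin, as adherent monolayers at 37°C, 5% CO2. Binding of FITC-labelled peptide checked by confocal fluorescence microscopy.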

[13] = test system: H460 adenocarcinoma cells; assay: Confocal fluorescence microscopy, H460; format: binding, human
Procedure, shortened: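 Adherent H460 cultures (DMEM, 10% FBS, P/S, 37°C, 5% CO2) were incubated with FITC-labeled test peptide and examined by confocal fluorescence microscopy for plasma-membrane labeling. Non-neoplastic Q-hTERT Barrett's cells, grown in keratinocyte serum-free medium with 50 μg/ml bovine pituitary extract and 0.005 μg/ml EGF, were the control line.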

[14] = test system: Barrett's neoplasia (HGD/EAC); assay: Confocal endomicroscopy in vivo after topical peptide administration; set-up: species or system human
H460 cells [15] = assay: Binding affinity; set-up: species or system human; conditions: read-out: apparent dissociation constant (kd); ASY*-FITC to H460 cells; averages from 3 independent experiments; least squares fit
Procedure, shortened: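 Human H460 lung adenocarcinoma cells were grown as adherent monolayers in DMEM with 10% FBS and 100 U/ml penicillin/streptomycin at 37°C, 5% CO2. They were incubated with FITC-labeled test peptide, and the apparent dissociation constant was derived from cell-bound fluorescence. Values are averages of 3 independent experiments.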

[16] = test system: human H460 adenocarcinoma cells; assay: Phage display biopanning, phage count / pfu binding to H460 cells; conditions: pfu counts
H460 cells [17] = assay: Competitive binding with ASY*-FITC on H460 cells; set-up: species or system human; conditions: unlabeled competitor 100 to 1000 μM (GGG* control at concentrations up to 1000 μM, P>0.05, unpaired t-test)
ovarian cancer = conditions: topical administration, mouse model of ovarian cancer; cited from earlier work

## O=C1OC2(c3ccc(O)cc3Oc3cc(O)ccc32)c2ccc(N=C=S)cc21 [FITC, reference compound]
[1]
  peak emission: 519 nm

## AADYYSN-GGGSK-FITC
[2]
  fluorescence signal of control peptides: Significantly less signal
Adenocarcinoma cells
  mean intensity of controls lower than that for ASY*-FITC: < 3 fold
Q-hTERT cells [3]
  difference between ASY*-FITC and control peptides on binding to Q-hTERT cells: No difference

## ASYNYDA [ASY*-FITC]
[4]; 36 months, initial 97%
  purity on HPLC at end of stability testing: 95%
[4]; over 36 months (97% to 95%)
  change in purity on HPLC: ~ 2%
[5]
  mean fluorescence intensities for HGD and EAC versus non-dysplastic BE and squamous: significantly greater than non-dysplastic BE and squamous
[6]
  binding to plasma membrane (confocal), OE33: binding of ASY*-FITC to the plasma membrane; also recorded: specific binding
[7]
  binding to plasma membrane (confocal), FLO1: binding of ASY*-FITC to the plasma membrane; also recorded: specific binding
[8]
  binding to plasma membrane (confocal), OE19: binding of ASY*-FITC to the plasma membrane; also recorded: specific binding
H460 cells [9]
  apparent association rate constant (k): 0.2 min⁻¹
[1]
  peak emission: 519 nm
Human subjects [10]; 14 out of 21 patients with leukocytosis resolved, SD, P<0.01, Mann Whitney test
  mean WBC count ratio by day 5: 1.1±0.2
Human subjects [10]; 21 patients with EMR, baseline 7.0×10^3, P<0.01, unpaired t-test, transient
  mean white blood cell (WBC) count at 24 hours: 11.1×10^3
Human subjects [10]; BE patients, topical
  safety of topical application (in words): safe and effective
Human subjects [10]; after EMR with peptide, remaining 7 patients after day 5
  patients with leukocytosis resolved by day 5: 14 out of 21
Human subjects [10]; all 25 patients, baseline and post-procedure
  urinalyses: within normal limits
Human subjects [10]; all adverse events, clinical study
  relation of adverse events to the peptide: unlikely to have been related to the peptide
Human subjects [10]; animal and patient studies
  toxicity attributed to the peptide: No toxicity was attributed to the peptide
Adenocarcinoma cells; compared with control peptides
  binding on flow cytometry (in words): stronger binding to the adenocarcinoma cells
Human subjects [11]
  mean post/pre-EMR WBC ratio at 24 hours: 1.7±0.4
  post/pre-EMR WBC ratio without peptide compared with peptide and EMR: not significantly different
Q-hTERT cells [3]
  difference between ASY*-FITC and control peptides on binding to Q-hTERT cells: No difference
Q-hTERT cells [12]
  binding to Q-hTERT cells: did not bind to Q-hTERT cells
[13]
  binding to plasma membrane (confocal), H460: binding of ASY*-FITC to the plasma membrane
[14]; 25 human subjects, topical 5 ml of 100 μM, 5 min incubation
  greater fluorescence intensity for HGD/EAC (neoplasia) than for BE and squamous: 3.8 fold
[14]; HGD and EAC crypts, confocal endomicroscopy
  in vivo binding, HGD and EAC: specific peptide binding to neoplastic crypts
[14]; T/B ratio threshold 4.2, 95% CI: 85%–100%, 25 human subjects
  specificity for HGD/EAC: 97%
[14]; normal squamous epithelium, confocal endomicroscopy
  in vivo binding, squamous epithelium: no peptide binding
[14]; topical administration
  onset of binding: ~ 5 minutes
H460 cells [15]
  Kd: 32 nM

## ASYNYDA [ASYNYDA phage]
[16]; H460 vs Q-hTERT BE cells
  greater binding for H460 than for Q-hTERT cells: 5.3 fold
[16]; vs WT-phage (no peptides expressed)
  greater binding for H460 cells in comparison to wild-type (WT)-phage: > 10 fold

## GGGAGGGAGGGK
H460 cells [17]
  inhibition of ASY*-FITC binding (fluorescence intensity): No significant reduction in fluorescence intensity

## GGGAGGGAGGGK-FITC
[2]
  fluorescence signal of control peptides: Significantly less signal
Adenocarcinoma cells
  mean intensity of controls lower than that for ASY*-FITC: < 3 fold
Q-hTERT cells [3]
  difference between ASY*-FITC and control peptides on binding to Q-hTERT cells: No difference

## MNDPIPQ-GGGSK-FITC
[2]
  fluorescence signal of control peptides: Significantly less signal
Adenocarcinoma cells
  mean intensity of controls lower than that for ASY*-FITC: < 3 fold
Q-hTERT cells [3]
  difference between ASY*-FITC and control peptides on binding to Q-hTERT cells: No difference

## {FITC-Ahx}-ASYNYDA
[2]
  fluorescence signal of control peptides: Significantly less signal
Adenocarcinoma cells
  mean intensity of controls lower than that for ASY*-FITC: < 3 fold
Q-hTERT cells [3]
  difference between ASY*-FITC and control peptides on binding to Q-hTERT cells: No difference

## γ-glutamyl hydroxymethyl rhodamine green
Ovarian cancer
  time to fluorescence activation: ~ 1 minute
